According to ChEMBL document CHEMBL2401668, “Evaluation of thiazole containing biaryl analogs as diacylglycerol acyltransferase 1 (DGAT1) inhibitors” (Eur J Med Chem, 2013):
In brackets after ≈: the same amount, converted by molar mass.

Tests used:
[1] = AUC (infinity) in Swiss mouse at 10 mg/kg, po by ESI-LC/MS/MS method; assay type: ADME, organism-based; design: time infinity, dose 10 mg/kg, route oral; settings: plasma
In short: (§1)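 Oral dose of 10 mg/kg, given as a 1 mg/ml suspension in 0.5% CMC with Tween 80 to weighed Swiss mice (n = 4). Blood was drawn at 0.08–24 h, and plasma was kept on ice, centrifuged at 4 °C and stored at −80 °C. Levels were measured by ESI-LC/MS/MS. Parameters came from non-compartmental analysis: Cmax and Tmax read from the profile, AUC0–t by linear trapezoidal rule, AUCinf extrapolated, and T1/2 = 0.693/λz.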

[2] = Half life in Swiss mouse at 10 mg/kg, po by ESI-LC/MS/MS method; assay type: ADME, organism-based; design: dose 10 mg/kg, route oral; settings: in vivo; in short: as §1
[3] = AUC (0 to t) in Swiss mouse at 10 mg/kg, po by ESI-LC/MS/MS method; assay type: ADME, organism-based; design: dose 10 mg/kg, route oral; settings: plasma; in short: as §1
[4] = Tmax in Swiss mouse at 10 mg/kg, po by ESI-LC/MS/MS method; assay type: ADME, organism-based; design: dose 10 mg/kg, route oral; settings: in vivo; in short: as §1
[5] = Cmax in Swiss mouse at 10 mg/kg, po by ESI-LC/MS/MS method; assay type: ADME, organism-based; design: dose 10 mg/kg, route oral; settings: in vivo; in short: as §1
Mus musculus = experiment: Antihyperlipidemic activity in Swiss mouse assessed as reduction in plasma triglyceride level at 3 mg/kg, po after 1 to 4 hrs by acute fat tolerance test relative to control; assay type: functional; design: scale not given: the % may be the effect or the level left
In short: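 Fasted Swiss mice (4–5 weeks, 25–30 g) were given 3 mg/kg by oral gavage as a suspension in 0.5% CMC with Tween 80, or vehicle (0.5% CMC). An olive oil bolus (10 ml/kg) followed 1 h later. Plasma was taken at 1, 2, 3 and 4 h and triglycerides were measured with a kit. The triglyceride AUC0–4 h was expressed as percent reduction, with the vehicle group taken as 100%.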

[6] = Solubility of the compound at pH 7.4; assay type: physicochemical; settings: buffer

Structure (SMILES) | AUC(0-inf) [1] | half-life [2] | AUC(0-t) [3] | Tmax [4] | Cmax [5] | Activity (Mus musculus) | solubility [6]
CC(C)[C@H](NC(=O)c1ccc(-c2ccc(Nc3nc4ccc(F)cc4s3)cc2)cc1)C(=O)O | 5350 ng·h/mL | 37.2 min | 5340 ng·h/mL | 15 min | 5.3 µM | 90% | 10 µg/mL (≈ 21.6 µM)
CC(C)[C@H](NC(=O)c1ncc(-c2ccc(NC(=O)Nc3ccccc3Cl)cc2)s1)C(=O)O | 672 ng·h/mL | 29.4 min | 623 ng·h/mL | 9.6 min | 1.9 µM | 82% | –
CC(C)[C@H](NC(=O)c1ncc(-c2ccc(NC(=O)c3ccc(C(C)(C)C)cc3)cc2)s1)C(=O)O | 7070 ng·h/mL | 49.8 min | 7060 ng·h/mL | 10.2 min | 11.3 µM | 87% | –
